Laboratory results from ChEMBL document CHEMBL3861985, “Discovery of N-(1-(3-(4-phenoxyphenyl)-1,2,4-oxadiazol-5-yl)ethyl)acetamides as novel acetyl-CoA carboxylase 2 (ACC2) inhibitors with peroxisome proliferator-activated receptor α/δ (PPARα/δ) dual agonistic activity” (Bioorg Med Chem, 2016).

Legend:
Acetyl-CoA carboxylase 2 [1] = biological target: T1, Acetyl-CoA carboxylase 2 (Homo sapiens, UniProt O00763); test: Inhibition of full length recombinant C-terminal His-tagged human ACC2 expressed in baculovirus infected sf9 cells using acetyl-CoA as substrate after 90 mins by ATP consumption assay
How it was run: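 Recombinant C-terminal His-tagged human ACC2 (50 ng/well) was run in 30 mM HEPES pH 7.5 with 18 mM NaHCO3, 1.0 mg/mL BSA, 0.5 μM ATP, 1 mM DTT, 4 mM MgCl2, 2 mM sodium citrate, 0.5 mM acetyl-CoA and 1% DMSO. Inhibitor ranged 0–100 μM. Enzyme addition started the reaction, then 90 min at 37 °C. Residual ATP was read by luminescence. Triplicates; IC50 from dose–response curves.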
Target sequence in this assay (O00763 whole entry): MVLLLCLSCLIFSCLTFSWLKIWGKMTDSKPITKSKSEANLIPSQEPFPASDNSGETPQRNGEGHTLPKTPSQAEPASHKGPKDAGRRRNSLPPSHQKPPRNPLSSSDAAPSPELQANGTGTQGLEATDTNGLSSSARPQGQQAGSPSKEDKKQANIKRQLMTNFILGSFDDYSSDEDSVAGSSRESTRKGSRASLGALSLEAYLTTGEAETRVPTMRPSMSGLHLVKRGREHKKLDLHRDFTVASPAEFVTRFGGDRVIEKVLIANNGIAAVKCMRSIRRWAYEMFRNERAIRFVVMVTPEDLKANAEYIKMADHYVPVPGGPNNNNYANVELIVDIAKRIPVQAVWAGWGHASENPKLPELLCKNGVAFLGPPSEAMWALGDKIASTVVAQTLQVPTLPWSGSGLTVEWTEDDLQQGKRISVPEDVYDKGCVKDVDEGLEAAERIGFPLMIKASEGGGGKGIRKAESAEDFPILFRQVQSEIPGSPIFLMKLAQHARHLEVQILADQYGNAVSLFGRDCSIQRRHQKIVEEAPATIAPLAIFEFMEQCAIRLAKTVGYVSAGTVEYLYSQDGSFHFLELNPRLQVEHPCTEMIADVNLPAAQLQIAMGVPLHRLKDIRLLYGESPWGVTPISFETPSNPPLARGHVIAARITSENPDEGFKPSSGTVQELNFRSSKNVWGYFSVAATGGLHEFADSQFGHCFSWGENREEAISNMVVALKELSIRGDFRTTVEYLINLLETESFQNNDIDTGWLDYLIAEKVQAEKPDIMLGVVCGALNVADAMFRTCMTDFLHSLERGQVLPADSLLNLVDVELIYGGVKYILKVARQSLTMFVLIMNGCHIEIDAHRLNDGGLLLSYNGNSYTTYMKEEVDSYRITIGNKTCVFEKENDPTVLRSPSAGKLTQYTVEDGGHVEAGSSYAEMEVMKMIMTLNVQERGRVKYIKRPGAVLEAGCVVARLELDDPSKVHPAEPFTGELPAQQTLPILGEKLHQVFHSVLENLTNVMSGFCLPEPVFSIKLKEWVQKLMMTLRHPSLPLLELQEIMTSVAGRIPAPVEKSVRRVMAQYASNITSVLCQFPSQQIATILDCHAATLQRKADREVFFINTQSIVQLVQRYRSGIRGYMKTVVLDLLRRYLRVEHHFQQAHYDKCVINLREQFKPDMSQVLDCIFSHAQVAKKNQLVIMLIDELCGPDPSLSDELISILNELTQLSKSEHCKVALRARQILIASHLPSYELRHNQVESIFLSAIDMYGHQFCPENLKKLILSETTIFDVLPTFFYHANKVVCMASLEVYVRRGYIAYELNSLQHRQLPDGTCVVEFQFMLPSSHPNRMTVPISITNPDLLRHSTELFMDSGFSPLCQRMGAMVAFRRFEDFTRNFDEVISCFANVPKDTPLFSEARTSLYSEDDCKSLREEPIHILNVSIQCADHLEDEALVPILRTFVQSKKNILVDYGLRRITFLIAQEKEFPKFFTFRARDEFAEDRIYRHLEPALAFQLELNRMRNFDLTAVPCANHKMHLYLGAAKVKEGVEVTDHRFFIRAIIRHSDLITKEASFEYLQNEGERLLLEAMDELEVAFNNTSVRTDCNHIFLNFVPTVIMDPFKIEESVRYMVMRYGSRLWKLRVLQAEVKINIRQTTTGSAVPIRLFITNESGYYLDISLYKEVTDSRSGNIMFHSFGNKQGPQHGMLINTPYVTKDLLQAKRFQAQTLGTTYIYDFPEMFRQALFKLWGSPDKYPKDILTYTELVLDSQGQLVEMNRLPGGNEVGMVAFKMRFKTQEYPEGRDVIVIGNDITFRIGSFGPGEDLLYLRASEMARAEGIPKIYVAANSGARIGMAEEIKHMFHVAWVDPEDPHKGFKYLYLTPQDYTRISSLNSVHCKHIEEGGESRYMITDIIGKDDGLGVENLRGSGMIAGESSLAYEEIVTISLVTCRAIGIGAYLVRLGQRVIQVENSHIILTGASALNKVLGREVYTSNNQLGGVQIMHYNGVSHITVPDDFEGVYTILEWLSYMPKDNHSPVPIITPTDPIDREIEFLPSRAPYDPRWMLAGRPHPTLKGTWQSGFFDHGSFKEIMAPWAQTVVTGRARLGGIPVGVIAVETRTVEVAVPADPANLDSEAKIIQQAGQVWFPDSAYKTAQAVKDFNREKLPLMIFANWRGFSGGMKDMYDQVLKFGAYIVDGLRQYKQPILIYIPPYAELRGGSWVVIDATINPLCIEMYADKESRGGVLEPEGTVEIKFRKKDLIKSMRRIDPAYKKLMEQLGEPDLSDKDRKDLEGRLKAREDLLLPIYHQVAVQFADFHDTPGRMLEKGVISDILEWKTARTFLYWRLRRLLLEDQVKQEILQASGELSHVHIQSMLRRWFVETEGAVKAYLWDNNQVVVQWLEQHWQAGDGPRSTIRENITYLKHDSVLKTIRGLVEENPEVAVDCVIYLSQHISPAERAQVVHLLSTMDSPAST

[2] = biological target: T2, Peroxisome proliferator-activated receptor delta (Homo sapiens, UniProt Q03181); test: Agonist activity at GAL4-tagged human PPARdelta ligand binding domain chimeric receptor expressed in HEK293 cells after 24 hrs by luciferase reporter gene assay; type: cell-based
T2 sequence (Q03181 whole entry): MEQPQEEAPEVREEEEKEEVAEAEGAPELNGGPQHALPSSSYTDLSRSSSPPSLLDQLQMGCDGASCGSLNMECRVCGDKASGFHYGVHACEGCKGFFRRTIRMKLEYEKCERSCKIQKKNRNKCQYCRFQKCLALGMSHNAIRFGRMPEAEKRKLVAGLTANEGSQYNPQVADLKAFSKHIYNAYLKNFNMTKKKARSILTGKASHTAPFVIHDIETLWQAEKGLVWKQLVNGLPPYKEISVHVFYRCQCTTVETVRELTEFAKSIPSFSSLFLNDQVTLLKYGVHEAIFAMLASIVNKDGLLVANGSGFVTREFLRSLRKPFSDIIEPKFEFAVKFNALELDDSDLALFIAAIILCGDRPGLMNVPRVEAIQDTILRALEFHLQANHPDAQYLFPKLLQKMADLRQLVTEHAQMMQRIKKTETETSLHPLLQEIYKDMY

Acetyl-CoA carboxylase 2 [3] = biological target: T1, Acetyl-CoA carboxylase 2; test: Inhibition of full length recombinant C-terminal His-tagged human ACC2 expressed in baculovirus infected sf9 cells at 30 uM using acetyl-CoA as substrate after 90 mins by ATP consumption assay relative to N-(4-(4-(4-isopropoxyphenoxy)phenyl)but-3-yn-2-yl)acetamide
How it was run: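 ATP-consumption assay with His-tagged human ACC2 (50 ng/well), 0.5 mM acetyl-CoA, 0.5 μM ATP and bicarbonate/citrate/Mg2+ in HEPES pH 7.5, run 90 min at 37 °C. Residual ATP was measured. Inhibition at 30 μM is expressed as a percentage of the maximum inhibition reached by the reference ACC inhibitor (set to 100%).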
Target sequence in this assay (O00763 whole entry, looked up): as the sequence (O00763 whole entry) above

[4] = biological target: T3, Peroxisome proliferator-activated receptor alpha (Homo sapiens, UniProt Q07869); test: Agonist activity at GAL4-tagged human PPARalpha ligand binding domain chimeric receptor expressed in HEK293 cells after 24 hrs by luciferase reporter gene assay; type: cell-based
T3 sequence (Q07869 whole entry): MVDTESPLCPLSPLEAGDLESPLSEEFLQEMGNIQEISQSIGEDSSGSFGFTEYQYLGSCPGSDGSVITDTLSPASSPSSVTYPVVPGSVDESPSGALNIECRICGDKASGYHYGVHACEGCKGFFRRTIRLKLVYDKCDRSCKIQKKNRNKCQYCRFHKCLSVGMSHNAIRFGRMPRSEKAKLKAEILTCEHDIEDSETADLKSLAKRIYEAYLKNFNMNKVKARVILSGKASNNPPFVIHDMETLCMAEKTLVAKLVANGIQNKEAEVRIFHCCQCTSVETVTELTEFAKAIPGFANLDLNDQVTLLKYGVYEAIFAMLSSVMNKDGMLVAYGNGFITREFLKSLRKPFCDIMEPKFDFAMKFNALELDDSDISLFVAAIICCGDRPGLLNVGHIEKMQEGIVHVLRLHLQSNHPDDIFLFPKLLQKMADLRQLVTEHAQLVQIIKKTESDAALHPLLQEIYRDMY
How it was run: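 HEK293 cells seeded at 20% confluence the day before. They were co-transfected by calcium phosphate with a CMX-GAL4N-hPPARα, γ or δ LBD plasmid (30 ng), TK-MH100x4-Luc reporter (100 ng) and CMX-β-galactosidase (10 ng). After 24 h, compound was added for 24 h (final 0.5% DMSO). Luciferase was read and normalized to β-galactosidase (2-nitrophenyl-β-D-galactopyranoside, A405). Triplicates; EC50 taken from dose–response curves.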

[5] = biological target: T4, Peroxisome proliferator-activated receptor alpha (Homo sapiens) (UniProt Q07869); test: Agonist activity at GAL4-tagged human PPARalpha ligand binding domain chimeric receptor expressed in HEK293 cells after 24 hrs by luciferase reporter gene assay relative to GW7647; type: cell-based
T4 sequence (whole entry): T3 sequence (Q07869 whole entry)

[6] = biological target: T5, Peroxisome proliferator-activated receptor delta (Homo sapiens) (UniProt Q03181); test: Agonist activity at GAL4-tagged human PPARdelta ligand binding domain chimeric receptor expressed in HEK293 cells after 24 hrs by luciferase reporter gene assay relative to GW501516; type: cell-based
T5 sequence (whole entry): T2 sequence (Q03181 whole entry)

Row | SMILES | IC50 (Acetyl-CoA carboxylase 2 [1]) | EC50 [2] | Imax (Acetyl-CoA carboxylase 2 [3]) | EC50 [4] | Emax [5] | Emax [6]
1 | CCOc1ccc(Oc2ccc(-c3noc(C(C)NC(C)=O)n3)cc2)cc1 (configuration not stated) | 0.42 µM | 0.37 µM | 35% | 0.33 µM | – | –
2 | CC(=O)NCc1nc(-c2ccc(Oc3ccc(OC(C)C)cc3)cc2)no1 | 1.1 µM | – | 83% | – | – | –
3 | CC(=O)NC(C)c1nc(-c2ccc(Oc3ccc(O)cc3)cc2)no1 (configuration not stated) | – | 1 µM | 24% | 1 µM | 13 to 33% | 2 to 9%
4 | CC(=O)N[C@H](C)c1nc(-c2ccc(Oc3ccc(Oc4ccccc4)cc3)cc2)no1 | 7.5 µM | – | 67% | – | – | –
5 | COc1ccc(Oc2ccc(-c3noc(C(C)NC(C)=O)n3)cc2)cc1 (configuration not stated) | – | 0.39 µM | 17% | 0.21 µM | – | –
6 | CCCOc1ccc(Oc2ccc(-c3noc(C(C)NC(C)=O)n3)cc2)cc1 (configuration not stated) | 0.61 µM | – | 88% | – | – | –
7 | CC(=O)N[C@H](C)c1nc(-c2ccc(Oc3ccccc3)cc2)no1 | – | – | 37% | – | – | –
8 | CC(=O)NCc1nc(-c2ccc(Oc3ccc(O)cc3)cc2)no1 | – | – | 3% | – | – | –

Now from value to compound:

Row | IC50 (Acetyl-CoA carboxylase 2 [1]) | EC50 [2] | Imax (Acetyl-CoA carboxylase 2 [3]) | EC50 [4] | Emax [5] | Emax [6] | SMILES
9 | 0.22 µM | 0.29 µM | 65% | 0.15 µM | – | – | CC(=O)N[C@@H](C)c1nc(-c2ccc(Oc3ccccc3)cc2)no1
10 | 0.1 µM | – | 74% | – | – | – | CC(=O)NC(C)c1nc(-c2ccc(Oc3ccc(OC(C)C)cc3)cc2)no1 (configuration not stated)
11 | 0.016 µM | – | 86% | – | – | – | CC(=O)N[C@@H](C)c1nc(-c2ccc(Oc3ccc(Oc4ccccc4)cc3)cc2)no1
12 | 0.26 µM | – | 93% | – | – | – | CCCCCCOc1ccc(Oc2ccc(-c3noc(C(C)NC(C)=O)n3)cc2)cc1 (configuration not stated)
13 | 0.011 µM | – | – | – | – | – | CC(=O)NC(C)C#Cc1ccc(Oc2ccc(OC(C)C)cc2)cc1 (configuration not stated)
14 | 0.048 µM | – | 76% | – | – | – | CC(=O)NC(C)c1nc(-c2ccc(Oc3ccc(Oc4ccccc4)cc3)cc2)no1 (racemic)
15 | 0.29 µM | 0.32 µM | 45% | 0.32 µM | – | – | CC(=O)NC(C)c1nc(-c2ccc(Oc3ccccc3)cc2)no1 (racemic)
